Here are results for five compounds from PubChem BioAssay AID493015 (Southern Research Specialized Biocontainment Screening …, 2011).

Activity calls are given as the source filed them.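 How the source made its calls: active means cell viability under 70% at any tested dose, a measure not printed in our tables; inactive means the rest.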

The subject of this experiment is HEp-2 cells, viability, luminescence (cytotoxicity counter-screen). Briefly: HEp-2 cell cytotoxicity, dose response, cytotoxicity control for RSV inhibitor project, synthesized compounds, set 4 (AID 493015). The procedure, abridged:
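Assay system: HEp-2 cells / Medium: DMEM/F12 plus heat-inactivated FBS / Dosing: 8-point 1:2 series, 50–0.39 µM, 0.5% DMSO / Schedule: 6-day compound exposure, 37 °C / Detection: CellTiter-Glo luminescence / Replicates: each concentration tested in triplicate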
Take `COc1ccccc1CNC(=O)C1CCN(S(=O)(=O)c2cccc3nonc23)CC1`: the CC50 (in general, the concentration at which the toxic effect on the cells reaches its halfway point) was > 50 µM (inactive).

As to `O=C(Nc1ccccc1)[C@@H]1CCCN1S(=O)(=O)c1cccc2cccnc12`, the 50% cytotoxic concentration (CC50) is 49 µM.

As to `Cc1ccc2c(c1)CCN2C(=O)[C@@H]1CCCN1S(=O)(=O)c1cccc2cccnc12`, the half-maximal cytotoxic concentration (CC50) is 18.1 µM.

As to `Cc1cccc(NC(=O)[C@@H]2CCCN2S(=O)(=O)c2cccc3cccnc23)c1`, the 50% cytotoxic concentration (CC50) was 27.6 µM.

For `CC(C)c1ccccc1NC(=O)[C@@H]1CCCN1S(=O)(=O)c1cccc2cccnc12`, the CC50 was 16.5 µM.
